Experimental findings from ChEMBL document CHEMBL1811814, “Synthesis and evaluation of indole, pyrazole, chromone and pyrimidine based conjugates for tumor growth inhibitory activities--development of highly efficacious cytotoxic agents” (Eur J Med Chem, 2010) are described below.

Holding throughout (assay type): organism-based
Data set [1] has as its system Mus musculus. As to the kind of experiment: Toxicity in mouse assessed as mouse survival at 100 mg/kg, ip qd on day 19. Conditions: in vivo. On the set-up: dose 100 mg/kg, route intraperitoneal. Put shortly:
(§1)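 Female athymic nude mice were given intraperitoneal injections of 400, 200 or 100 mg/kg, one mouse per dose level. Body weight loss was monitored, and survival was recorded after 19 days.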

Data set [2] deals with Mus musculus. As to the kind of experiment: Toxicity in mouse assessed as mouse survival at 200 mg/kg, ip qd on day 19. On the set-up: dose 200 mg/kg, route intraperitoneal. The settings on record: in vivo. The gist of the method: as §1
The test system of data set [3] is Mus musculus. As to the kind of experiment: Toxicity in mouse assessed as mouse survival at 400 mg/kg, ip qd on day 19. Set-up: dose 400 mg/kg, route intraperitoneal. The settings on record: in vivo. Put shortly: as §1
Data set [4] in a line: Toxicity in mouse assessed as mouse survival administered intraperitoneally once daily measured after 19 days. Conditions: in vivo, ip. The gist of the method: as §1

Take `CN1C(=O)C(=Cc2cn(Cc3ccccc3)c3ccccc23)C(=O)N(C)C1=O`: the Activity result in the data set on Mus musculus [1], in the data set with Mus musculus [2] and with Mus musculus [3] was “Non-toxic” each time. For the same molecule, the MTD at 456 h in data set [4] was determined as 400 mg/kg.
